From ChEMBL document CHEMBL5647697, “Akt inhibition synergizes with polycomb repressive complex 2 inhibition in the treatment of multiple myeloma” (2019)
Activity calls are given as the source filed them. The calls are words filed in the database; no cut-off is given here.

Columns and labels:
NCI-H929 [1] = assay: Downregulation of E2F1 mRNA expression in human NCI-H929 cells incubated at 0.3 to 3 micromol/L for 24 hrs by qRT-PCR analysis; format: functional, cell-based; details: dose 0.3-3 µmol/L
Method in brief: (§1)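 MM.1S and H929 cells given TAS-117 at the indicated doses for 24 h. mRNA measured by RT-qPCR, fold change after normalization to GAPDH; SD of triplicates; significance versus untreated control.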

NCI-H929 [2] = assay: Induction of apoptosis in human NCI-H929 cells assessed as late apoptotic cells at 2 micromol/L incubated for 12 hrs by annexin V/PI staining based flow cytometry (reference value: […]%); format: functional; details: dose 2 µmol/L
MM1.S [3] = assay: Synergistic activity against human MM.1S cells assessed as combination index […] at 0.125 uM incubated for 48 hrs by […]; format: functional
Method in brief: (§2)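 Cells were exposed to the EZH2/EZH1 inhibitor (UNC1999 or GSK126) for 72 h in total, with the Akt inhibitor added for the last 48 h. Viability was read by MTS assay relative to untreated control cells, in triplicate. The combination index for each dose pair came from isobologram analysis.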

MM1.S [4] = assay: Synergistic activity against human MM.1S cells assessed as combination index preincubated in presence of 1.25 uM GSK126 […] at 0.25 uM incubated for 48 hrs by […]; format: functional; method in brief: as §2
MM1.S [5] = assay: Cytotoxicity against human MM1.S cells transduced with EZH1 assessed as enhanced sensitivity at 0.156 to 2.5 micromol/L 48 hrs by MTS assay; format: functional, cell-based; details: dose 0.156-2.5 µmol/L
Method in brief: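 MM.1S or H929 cells transduced with lentiviral shRNA against EZH1 or against luciferase (shLuc control), then given TAS-117 at the indicated doses for 48 h. Viability by MTS relative to untreated control; mean ± SD of triplicates; compared with shLuc.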

NCI-H929 [6] = assay: Synergistic activity against human NCI-H929 cells assessed as combination index […] at 0.5 uM incubated for 48 hrs by […]; format: functional; method in brief: as §2
MM1.S [7] = assay: Downregulation of EZH2 mRNA expression in human MM1.S cells in presence of 5 micromol/L UNC1999 for 72 hrs followed by compound addition at 2 micromol/L incubated for 24 hrs by qRT-PCR analysis; details: dose 2.0 µmol/L
NCI-H929 [8] = assay: Induction of apoptosis in human NCI-H929 cells assessed as necrotic cells at 5 micromol/L incubated for 48 hrs by annexin V/PI staining based flow cytometry (reference value: 2.61%); format: functional; details: dose 5 µmol/L, at 5 µM
NCI-H929 [9] = assay: Upregulation of CDKN1B mRNA expression in human NCI-H929 cells at 1 micromol/L after 24 hrs by qRT-PCR analysis; format: functional, cell-based; details: dose 1.0 µmol/L
Method in brief: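 Cells were exposed to 1 μmol/L TAS-117 for 24 h. mRNA of FOXO3, FOXO4, BIM and CDKN1B was measured by qRT-PCR in H929 cells. Fold change is relative to the untreated control after normalization to GAPDH. Data are SD of triplicates.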

OPM-2 [10] = assay: Effects on EZH2 mRNA expression in human OPM-2 cells at 3 micromol/L incubated for last 24 hrs by qRT-PCR analysis; format: functional, cell-based; details: dose 3.0 µmol/L
MM1.S [11] = assay: Upregulation of CDKN1B mRNA expression in human MM1.S cells at 1 micromol/L after 24 hrs by qRT-PCR analysis; format: functional, cell-based; details: dose 1.0 µmol/L
NCI-H929 [12] = assay: Induction of apoptosis in human NCI-H929 cells assessed as early apoptotic cells at 2 micromol/L incubated for 12 hrs by annexin V/PI staining based flow cytometry (reference value: 0.37%); format: functional; details: dose 2 µmol/L, at 2 µM
NCI-H929 [13] = assay: Downregulation of E2F2 mRNA expression in human NCI-H929 cells incubated at 0.3 to 3 micromol/L for 24 hrs by qRT-PCR analysis; format: functional, cell-based; details: dose 0.3-3 µmol/L; method in brief: as §1
MM1.S [14] = assay: Downregulation of EZH2 mRNA expression in human MM1.S cells at 0.3 to 3 micromol/L after 24 hrs by qRT-PCR analysis; format: functional, cell-based; details: dose 0.3-3 µmol/L; method in brief: as §1
OPM-2 [15] = assay: Synergistic activity against human OPM-2 cells assessed as combination index preincubated in presence of 1.25 uM UNC1999 for 72 hrs followed by compound addition at 1.25 uM incubated for 48 hrs by MTT assay; format: functional
OPM-2/BTZ [16] = assay: Synergistic activity against human OPM-2/BTZ cells assessed as combination index preincubated in presence of 1.25 uM UNC1999 for 72 hrs followed by compound addition at 2 uM incubated for 48 hrs by MTT assay; format: functional
MM1.S [17] = assay: Synergistic activity against human MM.1S cells assessed as combination index […] compound addition at 0.25 uM incubated for 48 hrs by MTT assay; format: functional; method in brief: as §2
NCI-H929 [18] = assay: Downregulation of EZH2 protein expression in human NCI-H929 cells at 0.3 to 5 micromol/L for 6 to 48 hrs by Western blot analysis; format: functional, cell-based; details: dose 0.3-5 µmol/L, time 6-48 hrs
Method in brief: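 MM.1S and H929 cells exposed to TAS-117 at the indicated doses for 48 h, or to 5 μmol/L for the indicated times. Immunoblot with GAPDH, Akt and H3 as loading controls; EZH2 quantified relative to GAPDH.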

MM1.S [19] = assay: Upregulation of EZH1 protein expression in human MM1.S cells at 0.03 to 3 micromol/L after 48 hrs by Western blot analysis; format: functional, cell-based; details: dose 0.03-3 µmol/L
Method in brief: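 MM.1S and H929 cells were treated with graded TAS-117 for 48 h. EZH1 was detected by immunoblot and quantified relative to the GAPDH loading control.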

OPM-2 [20] = assay: Synergistic activity against human OPM-2 cells assessed as combination index preincubated in presence of 1.25 uM GSK126 for 72 hrs followed by compound addition at 5 uM incubated for 48 hrs by MTT assay; format: functional
OPM-2/BTZ [21] = assay: Cytotoxicity against human OPM-2/BTZ cells assessed as reduction in cell viability at 0.3125 to 10 micromol/L after 48 hrs by MTS assay; format: functional, cell-based; details: dose 0.3125-10 µmol/L
Method in brief: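 Seven myeloma lines (MM.1S, H929, OPM2/BTZ among them) exposed to TAS-117 at increasing concentrations up to 10 μmol/L for 48 h. Viability read by MTS against an untreated control; mean ± SD of triplicates.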

MM1.S [22] = assay: Upregulation of BIM mRNA expression in human MM1.S cells at 1 micromol/L after 24 hrs by qRT-PCR analysis; format: functional, cell-based; details: dose 1.0 µmol/L
NCI-H929 [23] = assay: Synergistic activity against human NCI-H929 cells assessed as combination index […] compound addition at 0.125 uM incubated for 48 hrs by MTT assay; format: functional; method in brief: as §2
NCI-H929 [24] = assay: Induction of apoptosis in human NCI-H929 cells assessed as viable cells at 5 micromol/L incubated for 48 hrs by annexin V/PI staining based flow cytometry (reference value: 95.6%); format: functional; details: NCI-H929, 48 h, dose 5 µmol/L, read-out: Activity
OPM-2 [25] = assay: Synergistic activity against human OPM-2 cells assessed as combination index preincubated in presence of 2.5 uM UNC1999 for 72 hrs followed by compound addition at 2.5 uM incubated for 48 hrs by MTT assay; format: functional
OPM-2/BTZ [26] = assay: Synergistic activity against human OPM-2/BTZ cells assessed as combination index preincubated in presence of 5 uM GSK126 for 72 hrs followed by compound addition at 1 uM incubated for 48 hrs by MTT assay; format: functional

Compound: C[C@]1(O)C[C@@](N)(c2ccc(-c3nc4n(c3-c3ccccc3)COc3ccncc3-4)cc2)C1 [PIFUSERTIB]
- Activity (NCI-H929 [1]): Active
- Activity (NCI-H929 [2]): 3.42%
- CI (MM1.S [3]): 1.08
- CI (MM1.S [4]): 0.954
- Activity (MM1.S [5]): Active
- CI (NCI-H929 [6]): 1.046
- Activity (MM1.S [7]): Active
- Activity (NCI-H929 [8]): 0.84%
- Activity (NCI-H929 [9]): Active
- Activity (OPM-2 [10]): inactive
- Activity (MM1.S [11]): Active
- Activity (NCI-H929 [12]): 4.49%
- Activity (NCI-H929 [13]): Active
- Activity (MM1.S [14]): Active
- CI (OPM-2 [15]): 1.33
- CI (OPM-2/BTZ [16]): 0.395
- CI (MM1.S [17]): 0.584
- Activity (NCI-H929 [18]): Active
- Activity (MM1.S [19]): Active
- CI (OPM-2 [20]): 11.425
- Activity (OPM-2/BTZ [21]): Active
- Activity (MM1.S [22]): Active
- CI (NCI-H929 [23]): 0.858
- viability at 5 µM (NCI-H929 [24]): 82.7%
- CI (OPM-2 [25]): 2.79
- CI (OPM-2/BTZ [26]): 1.274
